Experimental data from ChEMBL document CHEMBL1156307 (J Med Chem, 2010).

Assays:
HCT-116 = test: Antiproliferative activity against human HCT116 cells by MTS assay; assay type: functional, cell-based
How it was run: (§1)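 Monolayer proliferation assay. Cells were seeded at 5000-10000 per well and exposed to eight serial compound dilutions for 72 h. Viability was read by CellTiter-Glo or MTS per the kit protocol, and IC50 was taken from growth curves. Each determination averaged triplicate concentration-inhibition curves. Values are the mean ± standard deviation of two separate determinations.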

Histone deacetylase 1 = Histone deacetylase 1 (Homo sapiens, UniProt Q13547); test: Inhibition of FLAG-tagged HDAC1 expressed in HEK293 cells by fluorescent assay; assay type: cell-based
[1] = target: Voltage-gated inwardly rectifying potassium channel KCNH2 (Homo sapiens, UniProt Q12809); test: Inhibition of human ERG expressed in CHO cells by automated patch clamp electrophysiology assay
[2] = Antiproliferative activity against human H1299 cells by MTS assay; assay type: functional, cell-based; conditions: NCI-H1299; how it was run: as §1
[3] = Association constant, pKa at pH 2 to 12; assay type: physicochemical
Histone deacetylase 3 = Histone deacetylase 3 (Homo sapiens, UniProt O15379); test: Inhibition of FLAG-tagged HDAC3 expressed in HEK293 cells by fluorescent assay; assay type: cell-based
How it was run: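 HDAC3 immunopurified from 293 cells stably expressing FLAG-tagged enzyme. Substrate bis-Boc-(Ac)Lys-rhodamine 110; its deacetylation releases a fluorophore, read on a fluorometric plate reader.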

[4] = target: T1, Protein deacetylase HDAC6 (Homo sapiens, UniProt Q9UBN7); test: Inhibition of FLAG-tagged HDAC6 expressed in HEK293 cells by fluorescent assay; assay type: cell-based
T1 sequence (Q9UBN7 whole entry): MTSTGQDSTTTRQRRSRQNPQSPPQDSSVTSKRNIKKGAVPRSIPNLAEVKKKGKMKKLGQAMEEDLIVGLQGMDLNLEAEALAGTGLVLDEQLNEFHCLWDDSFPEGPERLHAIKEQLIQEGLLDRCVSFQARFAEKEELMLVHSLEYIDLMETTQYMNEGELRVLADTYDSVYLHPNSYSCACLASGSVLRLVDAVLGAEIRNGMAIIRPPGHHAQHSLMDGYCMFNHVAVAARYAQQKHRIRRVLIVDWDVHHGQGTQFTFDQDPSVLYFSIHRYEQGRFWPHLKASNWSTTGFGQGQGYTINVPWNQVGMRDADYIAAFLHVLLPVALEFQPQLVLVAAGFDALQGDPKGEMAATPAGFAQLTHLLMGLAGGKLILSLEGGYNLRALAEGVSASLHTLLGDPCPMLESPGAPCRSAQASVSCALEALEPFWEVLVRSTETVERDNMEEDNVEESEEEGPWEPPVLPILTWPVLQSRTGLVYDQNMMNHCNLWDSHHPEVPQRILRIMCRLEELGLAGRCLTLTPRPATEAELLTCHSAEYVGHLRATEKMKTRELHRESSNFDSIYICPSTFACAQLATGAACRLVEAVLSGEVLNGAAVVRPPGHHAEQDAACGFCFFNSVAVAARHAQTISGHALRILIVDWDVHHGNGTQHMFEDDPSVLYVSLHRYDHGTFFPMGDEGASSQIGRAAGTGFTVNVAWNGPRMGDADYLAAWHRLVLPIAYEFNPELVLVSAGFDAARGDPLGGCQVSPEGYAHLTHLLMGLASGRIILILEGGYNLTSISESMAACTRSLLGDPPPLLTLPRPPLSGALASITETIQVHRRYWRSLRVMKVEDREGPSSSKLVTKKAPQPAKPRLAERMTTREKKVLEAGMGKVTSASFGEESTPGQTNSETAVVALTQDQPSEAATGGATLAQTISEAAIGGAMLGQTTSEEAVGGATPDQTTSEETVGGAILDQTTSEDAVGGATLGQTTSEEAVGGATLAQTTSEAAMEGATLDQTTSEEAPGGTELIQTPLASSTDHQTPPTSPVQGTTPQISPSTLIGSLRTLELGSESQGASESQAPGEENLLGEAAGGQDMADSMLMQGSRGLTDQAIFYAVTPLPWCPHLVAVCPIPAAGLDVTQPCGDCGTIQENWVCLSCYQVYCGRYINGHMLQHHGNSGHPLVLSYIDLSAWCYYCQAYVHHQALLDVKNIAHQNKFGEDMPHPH
How it was run: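 HDAC6 immunopurified from 293 cells stably expressing the FLAG-tagged isoform. Deacetylation of the bis-Boc-(Ac)Lys-rhodamine 110 substrate releases a fluorophore, read on a fluorometric plate reader.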

Histone deacetylase 2 = Histone deacetylase 2 (Homo sapiens, UniProt Q92769); test: Inhibition of HDAC2 expressed in baculovirus system by fluorescent assay
Histone deacetylase 4 = Histone deacetylase 4 (Homo sapiens, UniProt P56524); test: Inhibition of HDAC4 expressed in baculovirus system by fluorescent assay
How it was run: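 HDAC4 purified from a baculovirus expression system. Substrate bis-Boc-(Ac)Lys-rhodamine 110; its deacetylation generates a fluorophore, read on a fluorometric plate reader.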

Histone deacetylase 8 = target: T2, Histone deacetylase 8 (Homo sapiens, UniProt Q9BY41); test: Inhibition of HDAC8 expressed in baculovirus system by fluorescent assay
T2 sequence (Q9BY41 whole entry): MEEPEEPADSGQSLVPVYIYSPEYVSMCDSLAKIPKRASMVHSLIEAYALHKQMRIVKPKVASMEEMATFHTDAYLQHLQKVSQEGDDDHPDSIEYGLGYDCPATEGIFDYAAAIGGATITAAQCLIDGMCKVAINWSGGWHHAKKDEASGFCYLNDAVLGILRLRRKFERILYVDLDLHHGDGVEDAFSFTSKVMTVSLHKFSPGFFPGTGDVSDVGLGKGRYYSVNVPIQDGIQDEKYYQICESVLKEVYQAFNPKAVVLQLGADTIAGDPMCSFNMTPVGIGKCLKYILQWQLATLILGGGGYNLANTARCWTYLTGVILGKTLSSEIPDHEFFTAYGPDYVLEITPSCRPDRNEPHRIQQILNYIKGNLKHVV

Chain of Histone deacetylase 1 (Q13547 whole entry): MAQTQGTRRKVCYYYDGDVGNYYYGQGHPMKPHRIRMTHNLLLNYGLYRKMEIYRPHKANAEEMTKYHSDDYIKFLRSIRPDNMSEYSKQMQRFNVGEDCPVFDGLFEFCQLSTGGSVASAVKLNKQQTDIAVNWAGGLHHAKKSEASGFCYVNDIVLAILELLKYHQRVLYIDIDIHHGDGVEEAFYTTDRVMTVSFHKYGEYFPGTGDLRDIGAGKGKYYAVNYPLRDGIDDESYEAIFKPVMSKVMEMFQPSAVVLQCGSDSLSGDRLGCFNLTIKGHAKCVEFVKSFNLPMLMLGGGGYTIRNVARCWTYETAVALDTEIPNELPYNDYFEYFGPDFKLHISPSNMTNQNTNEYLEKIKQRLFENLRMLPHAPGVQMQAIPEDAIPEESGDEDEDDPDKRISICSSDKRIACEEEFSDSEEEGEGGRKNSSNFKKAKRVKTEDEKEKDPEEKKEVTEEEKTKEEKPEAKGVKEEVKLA
Chain of Voltage-gated inwardly rectifying potassium channel KCNH2 (Q12809 whole entry): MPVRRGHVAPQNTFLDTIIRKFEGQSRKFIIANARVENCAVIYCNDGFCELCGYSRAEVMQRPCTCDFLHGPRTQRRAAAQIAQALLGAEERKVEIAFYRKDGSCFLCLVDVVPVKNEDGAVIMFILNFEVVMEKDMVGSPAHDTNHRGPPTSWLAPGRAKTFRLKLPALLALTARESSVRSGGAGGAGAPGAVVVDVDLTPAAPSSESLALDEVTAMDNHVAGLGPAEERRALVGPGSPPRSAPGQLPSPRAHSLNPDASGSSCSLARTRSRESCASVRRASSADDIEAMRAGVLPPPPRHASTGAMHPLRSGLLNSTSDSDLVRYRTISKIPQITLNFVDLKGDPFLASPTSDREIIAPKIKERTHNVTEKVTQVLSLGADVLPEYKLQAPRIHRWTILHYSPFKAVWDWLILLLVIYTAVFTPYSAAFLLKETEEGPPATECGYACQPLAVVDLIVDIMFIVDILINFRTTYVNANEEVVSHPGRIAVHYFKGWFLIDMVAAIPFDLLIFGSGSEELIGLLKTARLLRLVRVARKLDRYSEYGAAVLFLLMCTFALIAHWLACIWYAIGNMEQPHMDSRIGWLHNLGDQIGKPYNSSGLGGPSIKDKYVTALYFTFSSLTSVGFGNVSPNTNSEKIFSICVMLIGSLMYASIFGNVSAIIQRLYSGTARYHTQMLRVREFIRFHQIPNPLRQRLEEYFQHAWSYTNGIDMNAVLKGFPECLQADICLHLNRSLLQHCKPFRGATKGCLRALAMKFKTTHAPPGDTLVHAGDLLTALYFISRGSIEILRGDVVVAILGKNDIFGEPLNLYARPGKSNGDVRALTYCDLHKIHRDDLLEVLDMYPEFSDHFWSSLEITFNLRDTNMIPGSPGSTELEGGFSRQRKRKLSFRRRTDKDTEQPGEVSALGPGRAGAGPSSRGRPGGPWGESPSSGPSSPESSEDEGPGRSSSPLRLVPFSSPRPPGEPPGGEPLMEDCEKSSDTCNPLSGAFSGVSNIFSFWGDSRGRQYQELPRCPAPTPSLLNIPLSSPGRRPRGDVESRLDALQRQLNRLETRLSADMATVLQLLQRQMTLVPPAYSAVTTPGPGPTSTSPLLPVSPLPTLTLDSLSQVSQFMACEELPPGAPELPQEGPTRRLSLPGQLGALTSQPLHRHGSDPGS
Chain of Histone deacetylase 4 (P56524 whole entry): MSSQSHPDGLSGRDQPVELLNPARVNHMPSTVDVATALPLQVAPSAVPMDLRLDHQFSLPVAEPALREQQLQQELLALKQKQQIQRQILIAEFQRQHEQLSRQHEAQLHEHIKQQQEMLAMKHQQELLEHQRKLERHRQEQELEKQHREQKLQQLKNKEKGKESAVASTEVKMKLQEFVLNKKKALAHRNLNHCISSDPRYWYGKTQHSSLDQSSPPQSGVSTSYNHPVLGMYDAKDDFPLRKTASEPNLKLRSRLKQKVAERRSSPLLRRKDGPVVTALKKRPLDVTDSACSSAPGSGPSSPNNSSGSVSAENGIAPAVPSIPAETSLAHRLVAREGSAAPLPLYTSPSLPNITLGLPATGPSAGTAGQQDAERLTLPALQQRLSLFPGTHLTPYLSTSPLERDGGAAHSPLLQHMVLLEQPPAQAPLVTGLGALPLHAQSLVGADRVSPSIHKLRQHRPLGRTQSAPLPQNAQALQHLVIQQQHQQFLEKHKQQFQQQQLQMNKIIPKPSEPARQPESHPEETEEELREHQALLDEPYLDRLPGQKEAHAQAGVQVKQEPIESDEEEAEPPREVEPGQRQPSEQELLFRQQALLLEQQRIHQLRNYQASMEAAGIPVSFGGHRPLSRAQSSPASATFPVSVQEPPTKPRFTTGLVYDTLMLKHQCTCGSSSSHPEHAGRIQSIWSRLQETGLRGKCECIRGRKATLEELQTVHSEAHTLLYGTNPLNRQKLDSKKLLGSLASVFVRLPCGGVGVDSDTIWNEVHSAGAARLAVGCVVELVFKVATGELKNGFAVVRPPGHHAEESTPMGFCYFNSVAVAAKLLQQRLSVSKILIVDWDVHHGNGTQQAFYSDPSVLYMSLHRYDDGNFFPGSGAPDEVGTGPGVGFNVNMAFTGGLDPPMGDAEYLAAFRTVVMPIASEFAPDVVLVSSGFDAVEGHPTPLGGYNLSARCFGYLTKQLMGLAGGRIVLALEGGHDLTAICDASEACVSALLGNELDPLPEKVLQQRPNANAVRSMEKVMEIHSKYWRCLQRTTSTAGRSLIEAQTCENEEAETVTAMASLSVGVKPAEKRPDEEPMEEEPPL
Chain of Histone deacetylase 3 (O15379 whole entry): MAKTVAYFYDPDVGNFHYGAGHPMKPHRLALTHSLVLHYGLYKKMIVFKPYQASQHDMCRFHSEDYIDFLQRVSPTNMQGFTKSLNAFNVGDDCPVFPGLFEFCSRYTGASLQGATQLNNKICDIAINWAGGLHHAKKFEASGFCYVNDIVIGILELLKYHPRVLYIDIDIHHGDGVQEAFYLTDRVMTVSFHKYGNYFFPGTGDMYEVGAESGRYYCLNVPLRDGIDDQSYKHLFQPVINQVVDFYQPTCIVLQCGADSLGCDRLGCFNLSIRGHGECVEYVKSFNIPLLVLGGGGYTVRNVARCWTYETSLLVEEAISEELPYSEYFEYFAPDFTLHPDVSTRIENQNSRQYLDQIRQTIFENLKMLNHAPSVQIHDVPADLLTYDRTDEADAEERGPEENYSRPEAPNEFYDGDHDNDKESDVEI
Chain of Histone deacetylase 2 (Q92769 whole entry): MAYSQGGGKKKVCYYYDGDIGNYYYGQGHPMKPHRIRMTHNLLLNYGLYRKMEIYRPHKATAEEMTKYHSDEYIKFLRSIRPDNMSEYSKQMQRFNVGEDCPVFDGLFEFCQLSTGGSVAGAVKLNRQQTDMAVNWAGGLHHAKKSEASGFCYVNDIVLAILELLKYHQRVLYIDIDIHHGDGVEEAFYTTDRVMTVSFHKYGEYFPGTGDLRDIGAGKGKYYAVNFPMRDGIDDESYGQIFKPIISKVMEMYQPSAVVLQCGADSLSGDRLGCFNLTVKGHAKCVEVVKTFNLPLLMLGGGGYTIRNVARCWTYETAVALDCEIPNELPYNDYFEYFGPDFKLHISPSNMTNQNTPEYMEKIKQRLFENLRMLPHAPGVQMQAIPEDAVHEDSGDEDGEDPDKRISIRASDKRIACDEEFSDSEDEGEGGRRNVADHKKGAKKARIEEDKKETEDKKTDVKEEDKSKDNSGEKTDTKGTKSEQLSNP

Row | SMILES | IC50 (HCT-116) [nM] | IC50 (Histone deacetylase 1) [nM] | IC50 [1] [nM] | IC50 [2] [nM] | pKa [3] | IC50 (Histone deacetylase 3) [nM] | IC50 [4] [nM] | IC50 (Histone deacetylase 2) [nM] | IC50 (Histone deacetylase 4) [nM] | IC50 (Histone deacetylase 8) [nM]
1 | Cc1[nH]c2ccccc2c1CCN1CCc2ccc(/C=C/C(=O)NO)cc2CC1 | 545 | 76 | 3200 | > 1000 |  |  |  |  |  | 
2 | CC(C)(C)c1[nH]c2ccccc2c1C1CCCN(Cc2ccc(/C=C/C(=O)NO)cc2F)C1 (configuration not stated) | 3.8 |  |  | 20 | 7.3 |  |  |  |  | 
3 | Cc1[nH]c2ccccc2c1CCN1CCCC1c1ccc(/C=C/C(=O)NO)cc1 (configuration not stated) | 1 |  | 19400 | 4.3 |  |  |  |  |  | 
4 | CC(C)(C)c1[nH]c2ccccc2c1C1CCCN(Cc2ccc(/C=C/C(=O)NO)cc2)C1 (configuration not stated) | 0.9 |  | 13500 | 6.3 | 7.8 |  |  |  |  | 
5 | Cc1[nH]c2ccccc2c1CCN1Cc2ccc(/C=C/C(=O)NO)cc2C1 | 41 | 27 | 4800 | 232 |  |  |  |  |  | 
6 | Cc1[nH]c2ccccc2c1CC1CCCCN1Cc1ccc(/C=C/C(=O)NO)cc1 (configuration not stated) | 27 | 24 |  | 153 |  |  |  |  |  | 
7 | CC(C)(C)c1[nH]c2ccccc2c1[C@@H]1CCCN(Cc2ccc(/C=C/C(=O)NO)cc2F)C1 | 143 |  |  | 443 |  | 21 | 110 | 48 | 38 | 364
8 | O=C(/C=C/c1ccc(CN2CCCC(c3c(-c4ccccc4)[nH]c4ccccc34)C2)cc1)NO (configuration not stated) | 6.9 | 11 |  | 31 | 7.7 |  |  |  |  | 
9 | Cc1[nH]c2ccccc2c1CCN1CCc2cc(/C=C/C(=O)NO)ccc2C1 | 119 | 41 |  | 725 |  |  |  |  |  | 
10 | O=C(/C=C/c1ccc(CN2CCCC(c3c[nH]c4ccccc34)C2)c(F)c1)NO (configuration not stated) | 332 | 136 |  | 3520 |  |  |  |  |  | 
11 | Cc1[nH]c2ccccc2c1C1CCN(Cc2ccc(/C=C/C(=O)NO)cc2)C1 (configuration not stated) | 3.2 | 2.8 | 13400 | 14 |  |  |  |  |  | 
12 | Cc1[nH]c2ccccc2c1C1CCCN(Cc2ccc(/C=C/C(=O)NO)cc2)C1 (configuration not stated) | 5.6 | 5 | 27600 | 31 | 7.8 |  |  |  |  | 
13 | CC(C)(C)c1[nH]c2ccccc2c1[C@H]1CCCN(Cc2ccc(/C=C/C(=O)NO)cc2F)C1 | 0.8 |  |  | 5.4 |  | 9 | 118 | 31 | 28 | 217
14 | O=C(/C=C/c1ccc(CN2CCCC(c3c[nH]c4ccccc34)C2)cc1)NO (configuration not stated) | 25 | 11 |  | 141 | 7.3 |  |  |  |  | 
15 | O=C(/C=C/c1ccc(CN(CCO)CCc2c[nH]c3ccccc23)cc1)NO [DACINOSTAT] | 13 |  |  | 161 |  |  |  |  |  | 
16 | Cc1[nH]c2ccccc2c1CCN1CCc2ccc(/C=C/C(=O)NO)cc2C1 | 42 | 13 | 2700 | 165 |  |  |  |  |  | 
17 | O=C(/C=C/c1ccc(CN2CCCC(c3c(-c4ccccc4)[nH]c4ccccc34)C2)c(F)c1)NO (configuration not stated) | 11 | 16 |  | 106 | 7.4 |  |  |  |  | 
18 | CC(C)(C)c1[nH]c2ccccc2c1C1CCCN(Cc2ccc(/C=C/C(=O)NO)cc2Cl)C1 (configuration not stated) | 5.2 |  | 9900 | 60 | 7.4 |  |  |  |  | 
